Data taken from ChEMBL document CHEMBL1125894, “Dual-action cephalosporins: cephalosporin 3'-quaternary ammonium quinolones” (1991).
Converted amounts (≈) assume the structure as drawn.

Assays:
Citrobacter freundii [1] = test: In vitro antibacterial activity against Citrobacter freundii BS 16; format: functional
Summary of the method: (§1)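 Serial 2-fold dilutions in the NCCLS broth microdilution method for aerobic nonfastidious organisms, with an 18-h incubation. The value is reported as the minimum inhibitory concentration (MIC).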

Enterobacter cloacae = test: In vitro antibacterial activity against Enterobacter cloacae 5699; format: functional; summary of the method: as §1
Klebsiella pneumoniae = test: In vitro antibacterial activity against Klebsiella pneumoniae A; format: functional; summary of the method: as §1
Escherichia coli = test: Concentration required for 90% inhibition against 60 kDa penicillin-binding protein 3 binding using [14C]-Pen G as the radioligand.
Summary of the method: (§2)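 Solubilized membranes from sonicated E. coli DC-0 were used. PBP binding was measured as inhibition of [14C]penicillin G binding to each PBP.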

[2] = target: T1, Peptidoglycan D,D-transpeptidase MrdA (Escherichia coli K-12) (UniProt P0AD65); test: Concentration required for 90% inhibition against 66 kDa penicillin-binding protein 2 binding using [14C]-Pen G as the radioligand.; summary of the method: as §2
T1 sequence (whole entry): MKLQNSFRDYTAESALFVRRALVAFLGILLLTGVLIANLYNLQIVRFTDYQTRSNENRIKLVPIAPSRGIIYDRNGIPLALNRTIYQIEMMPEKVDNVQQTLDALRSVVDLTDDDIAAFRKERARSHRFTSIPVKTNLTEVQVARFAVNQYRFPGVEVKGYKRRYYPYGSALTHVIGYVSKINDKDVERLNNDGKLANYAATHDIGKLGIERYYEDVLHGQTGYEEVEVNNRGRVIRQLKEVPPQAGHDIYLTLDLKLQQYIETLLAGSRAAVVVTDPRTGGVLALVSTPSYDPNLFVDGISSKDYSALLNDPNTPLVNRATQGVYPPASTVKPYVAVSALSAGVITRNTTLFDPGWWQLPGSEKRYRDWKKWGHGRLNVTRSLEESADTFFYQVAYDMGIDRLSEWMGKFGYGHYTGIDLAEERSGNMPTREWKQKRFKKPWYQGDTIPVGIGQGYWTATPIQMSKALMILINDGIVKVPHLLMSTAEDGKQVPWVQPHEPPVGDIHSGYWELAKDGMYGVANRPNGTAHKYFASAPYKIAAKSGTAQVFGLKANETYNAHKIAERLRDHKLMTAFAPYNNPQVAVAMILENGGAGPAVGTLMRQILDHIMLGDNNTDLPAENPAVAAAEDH

[3] = target: T2, Penicillin-binding protein 1A (Escherichia coli K-12) (UniProt P02918); test: Concentration required for 90% inhibition against 90 kDa penicillin-binding protein 1a binding using [14C]-Pen G as the radioligand.; summary of the method: as §2
T2 sequence (whole entry): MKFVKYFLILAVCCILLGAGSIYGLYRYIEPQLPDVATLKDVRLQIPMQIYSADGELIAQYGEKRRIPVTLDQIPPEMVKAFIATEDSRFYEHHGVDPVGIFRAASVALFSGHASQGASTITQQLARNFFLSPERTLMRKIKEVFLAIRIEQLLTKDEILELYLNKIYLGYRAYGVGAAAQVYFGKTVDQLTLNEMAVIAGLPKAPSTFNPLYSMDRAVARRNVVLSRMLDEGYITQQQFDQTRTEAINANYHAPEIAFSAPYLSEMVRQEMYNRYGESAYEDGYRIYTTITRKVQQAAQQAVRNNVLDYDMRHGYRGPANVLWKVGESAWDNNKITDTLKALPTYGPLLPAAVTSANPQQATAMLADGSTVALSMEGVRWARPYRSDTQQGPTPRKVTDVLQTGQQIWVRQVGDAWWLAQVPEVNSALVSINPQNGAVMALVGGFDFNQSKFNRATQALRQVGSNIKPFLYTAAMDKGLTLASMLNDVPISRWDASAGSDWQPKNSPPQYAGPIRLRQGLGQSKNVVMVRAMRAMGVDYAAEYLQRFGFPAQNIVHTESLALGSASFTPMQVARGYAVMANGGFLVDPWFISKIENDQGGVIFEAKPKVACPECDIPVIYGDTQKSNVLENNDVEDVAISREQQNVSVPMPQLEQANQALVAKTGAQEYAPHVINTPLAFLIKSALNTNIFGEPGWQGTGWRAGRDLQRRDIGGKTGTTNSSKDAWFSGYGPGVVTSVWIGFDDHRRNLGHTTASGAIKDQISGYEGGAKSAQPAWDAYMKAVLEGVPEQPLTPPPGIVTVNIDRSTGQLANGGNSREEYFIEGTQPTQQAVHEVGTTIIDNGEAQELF

Pseudomonas aeruginosa = test: In vitro antibacterial activity against Pseudomonas aeruginosa 5712; format: functional; summary of the method: as §1
Staphylococcus aureus [4] = test: In vitro antibacterial activity against Staphylococcus aureus 95(MR); format: functional
Summary of the method: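 Staphylococci were tested by the standard agar dilution procedure using serial 2-fold dilutions of agent. The value is reported as the MIC.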

Serratia marcescens = test: In vivo activity in murine against Serratia marcescens SM infection after sc administration.; format: functional
Summary of the method: (§3)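 Mouse protection test in CD1 Swiss albino mice (18–20 g). Mice were infected intraperitoneally with 0.5 mL of a diluted bacterial suspension, then treated within 5 min with one 1.0 mL subcutaneous dose at the dorsal base of the neck. Doses ranged from 0.05 to 250 mg/kg, with six mice per group. ED50 was calculated by the Reed–Muench method.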

Streptococcus pneumoniae [5] = test: In vivo activity in murine against Streptococcus pneumoniae 6301 infection after sc administration.; format: functional; summary of the method: as §3
Streptococcus pneumoniae [6] = test: In vitro antibacterial activity against Streptococcus pneumoniae 6301; format: functional
Summary of the method: (§4)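 Broth macrodilution with serial 2-fold dilutions in cation-supplemented Mueller-Hinton broth containing 10% goat serum. The value is reported as the MIC.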

Staphylococcus aureus [7] = test: In vivo activity in murine against Staphylococcus aureus 753(MR) infection after sc administration.; format: functional; summary of the method: as §3
Streptococcus pyogenes = test: In vitro antibacterial activity against Streptococcus pyogenes 4; format: functional; summary of the method: as §4
Citrobacter freundii [8] = test: In vivo activity in murine against Citrobacter freundii BS#16 infection after sc administration.; format: functional
Summary of the method: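 CD1 Swiss albino mice (18–20 g) infected intraperitoneally with 0.5 mL diluted bacterial culture suspension. Single subcutaneous treatment within 5 min, 1.0 mL at dorsal base of neck, serial dilutions spanning 0.05–250 mg/kg. Six mice per treatment and control group. ED50 (50% protective dose) derived by Reed and Muench method.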

CC(C)(O/N=C(\C(=O)N[C@@H]1C(=O)N2C(C(=O)[O-])=C(C[N+]3(C)CCN(c4c(F)cc5c(=O)c(C(=O)O)cn(CCF)c5c4F)CC3)CS[C@H]12)c1csc(N)n1)C(=O)O
MIC (Citrobacter freundii [1]): 2 µg/mL (≈ 2.39 µM) | MIC (Enterobacter cloacae): 0.25 µg/mL (≈ 0.299 µM) | MIC (Klebsiella pneumoniae): 0.25 µg/mL (≈ 0.299 µM) | Concentration (Escherichia coli): 0.1 µg/mL | Concentration [2]: 100 µg/mL | Concentration [3]: 2 µg/mL | MIC (Pseudomonas aeruginosa): 16 µg/mL (≈ 19.1 µM) | MIC (Staphylococcus aureus [4]): 8 µg/mL (≈ 9.56 µM) | ED50 (Serratia marcescens): 8 mg/kg | ED50 (Streptococcus pneumoniae [5]): 8 mg/kg | MIC (Streptococcus pneumoniae [6]): 0.5 µg/mL (≈ 0.597 µM) | ED50 (Staphylococcus aureus [7]): 44 mg/kg | MIC (Streptococcus pyogenes): 0.5 µg/mL (≈ 0.597 µM) | ED50 (Citrobacter freundii [8]): 9 mg/kg
